Laboratory results published in ChEMBL document CHEMBL4130437, “Bioassay-Guided Isolation of Antibacterial Metabolites from Emericella sp. TJ29” (J Nat Prod, 2017).
Converted amounts (≈) assume the structure as drawn. The source made the active and inactive calls. No cut-off for these calls is given here.

Key:
Escherichia coli [1] = test: Antibacterial activity against ESBL-producing Escherichia coli ATCC 35218 after 16 hrs by broth microdilution method; format: functional; details: ATCC 35218, 16 h
How it was run: (§1)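 Broth microdilution MIC with the inoculum standardized to about 5 × 10^5 CFU/mL. Plates were incubated 16 h at 37 °C. MIC was taken as the lowest concentration with no visible bacterial growth. Each experiment was run three times.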

Klebsiella pneumoniae = test: Antibacterial activity against Klebsiella pneumoniae ATCC 700603 after 16 hrs by broth microdilution method; format: functional; details: Klebsiella pneumoniae, 700603, 16 h; how it was run: as §1
Pseudomonas aeruginosa = test: Antibacterial activity against Pseudomonas aeruginosa ATCC 15442 after 16 hrs by broth microdilution method; format: functional; details: ATCC 15442, 16 h; how it was run: as §1
Enterococcus faecalis = test: Antibacterial activity against Enterococcus faecalis ATCC 29212 after 16 hrs by broth microdilution method; format: functional; details: ATCC 29212, 16 h; how it was run: as §1
Staphylococcus aureus = test: Antibacterial activity against methicillin-resistant Staphylococcus aureus ATCC 43300 after 16 hrs by broth microdilution method; format: functional; details: ATCC 43300, 16 h
Escherichia coli [2] = test: Bactericidal activity against ESBL-producing Escherichia coli ATCC 35218 after 2 to 24 hrs by time kill assay; format: functional, organism-based
How it was run: (§2)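 Overnight MHB culture was diluted into fresh MHB at 5 × 10^5 CFU/mL. Tubes got varied compound concentrations, with untreated inoculated medium as control, and were shaken at 37 °C. At 2, 4, 6, 8, 12 and 24 h, samples were serially diluted, plated on tryptic soy agar and incubated overnight at 37 °C, then colonies were counted. Done at least three times, mean/SD.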

BEAS-2B = test: Cytotoxicity against human BEAS2B cells assessed as reduction in cell viability at 0.064 to 40 uM after 48 hrs by MTS assay; format: cell-based
How it was run: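 BEAS-2B cells grown in RPMI-1640 or DMEM with 10% FBS at 37 °C under 5% CO2. Seeded at 1 × 10^5 cells/mL and left to adhere 12 h. Exposed to compound at various concentrations in triplicate for 48 h, with cisplatin and paclitaxel as positive controls. MTS was added for 4 h, then cells were lysed in SDS/DMF and OD read at 490 nm. IC50 by Reed–Muench.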

Escherichia coli [3] = test: Bacteriostatic activity against ESBL-producing Escherichia coli ATCC 35218 after 2 to 24 hrs by time kill assay; format: functional, organism-based; how it was run: as §2

| Compound | MIC (Escherichia coli [1]) | MIC (Klebsiella pneumoniae) | MIC (Pseudomonas aeruginosa) | MIC (Enterococcus faecalis) | MIC (Staphylococcus aureus) | Activity (Escherichia coli [2]) | Activity (BEAS-2B) | Activity (Escherichia coli [3]) |
| --- | --- | --- | --- | --- | --- | --- | --- | --- |
| NCC[C@H](O)C(=O)N[C@@H]1C[C@H](N)[C@@H](O[C@H]2O[C@H](CN)[C@@H](O)[C@H](O)[C@H]2O)[C@H](O)[C@H]1O[C@H]1O[C@H](CO)[C@@H](O)[C@H](N)[C@H]1O [AMIKACIN] | 2 µg/mL (≈ 3.42 µM) | – | – | – | – | – | – | – |
| CC1(C)C(=O)C=C[C@@]2(C)[C@H]1CC[C@@]13C[C@@]4(C)C=C5C(=O)OC[C@]51[C@@]1(CO1)[C@@H](C4=O)[C@@H]23 | 32 µg/mL (≈ 78.3 µM) | > 128 µg/mL | 64 µg/mL (≈ 157 µM) | > 128 µg/mL | > 128 µg/mL | – | – | – |
| CCC[C@H](O)[C@H](O)C[C@H]1OCc2c(OC)cccc21 | 4 µg/mL (≈ 15 µM) | 16 µg/mL (≈ 60.1 µM) | 4 µg/mL (≈ 15 µM) | 32 µg/mL (≈ 120 µM) | 32 µg/mL (≈ 120 µM) | Active | Non-Toxic | – |
| CO/N=C(\C(=O)N[C@@H]1C(=O)N2C(C(=O)O)=C(CSc3nc(=O)c(O)nn3C)CS[C@H]12)c1csc(N)n1 [CEFTRIAXONE] | – | 1 µg/mL (≈ 1.8 µM) | 1 µg/mL (≈ 1.8 µM) | – | – | – | – | – |
| C=C1[C@H]2C(=O)[C@]3(C)C=C4C(=O)OC[C@]14[C@@]1(CC[C@H]4C(C)(C)C(=O)C=C[C@]4(C)[C@H]21)C3 | 32 µg/mL (≈ 81.5 µM) | 64 µg/mL (≈ 163 µM) | 32 µg/mL (≈ 81.5 µM) | > 128 µg/mL | 64 µg/mL (≈ 163 µM) | – | – | – |
| CCC[C@H](O)[C@H](O)C[C@H]1OCc2cccc(OC)c21 | 8 µg/mL (≈ 30 µM) | > 128 µg/mL | 32 µg/mL (≈ 120 µM) | 32 µg/mL (≈ 120 µM) | > 128 µg/mL | – | – | – |
| O=C(N[C@H](CO)[C@H](O)c1ccc([N+](=O)[O-])cc1)C(Cl)Cl [CHLORAMPHENICOL] | – | – | – | 16 µg/mL (≈ 49.5 µM) | – | – | – | – |
| C=C1[C@H]2C(=O)[C@@]3(C)C[C@]4(CC[C@H]5C(C)(C)C(=O)C=C[C@]5(C)[C@H]24)[C@@]12COC(=O)[C@@H]2[C@H]3O | 2 µg/mL (≈ 4.87 µM) | 32 µg/mL (≈ 78 µM) | 8 µg/mL (≈ 19.5 µM) | 32 µg/mL (≈ 78 µM) | 32 µg/mL (≈ 78 µM) | – | Non-Toxic | Active |
| COc1cccc(/C=C/[C@@H](O)[C@@H](O)[C@H]2O[C@@H]2C)c1CO | 32 µg/mL (≈ 114 µM) | > 128 µg/mL | 32 µg/mL (≈ 114 µM) | > 128 µg/mL | 64 µg/mL (≈ 228 µM) | – | – | – |
| C=C1[C@H]2C(=O)[C@]3(C)C=C4C(=O)OC[C@]14[C@@]1(CC[C@H]4C(C)(C)C(=O)C=C[C@]4(C)[C@]21O)C3 | 64 µg/mL (≈ 157 µM) | > 128 µg/mL | > 128 µg/mL | > 128 µg/mL | > 128 µg/mL | – | – | – |
| COc1cccc2c1CO[C@@H]2C[C@@H](O)[C@@H](O)[C@H]1O[C@@H]1C | > 128 µg/mL | > 128 µg/mL | > 128 µg/mL | > 128 µg/mL | > 128 µg/mL | – | – | – |
